For 39 compounds, IC50 results are on record in ChEMBL document CHEMBL1138867, “Design, synthesis, potency, and cytoselectivity of anticancer agents derived by parallel synthesis from alpha-aminosuberic acid” (J Med Chem, 2006).

Common to all, as to assay type: functional, cell-based
One experiment relates to NFF. The experiment is described as follows: Antiproliferative activity against human NFF cells. An outline of the steps:
(§1)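 Cells cultured in RPMI 1640 with 10% heat-inactivated FCS, 3 mM HEPES, 5% CO2, 37 °C; NFF are primary neonatal foreskin fibroblasts. Cells were seeded at 5 × 10^3/well and left to adhere overnight. They were exposed to compound for 24 h, then the medium was replaced and cells grown a further 72 h. Survival was read by SRB staining at 564 nm, giving IC50.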

The next experiment relates to MM96L. The experiment is described as follows: Antiproliferative activity against human MM96L cells. An outline of the steps: as §1
Another experiment concerns A549. The experiment is described as follows: Antiproliferative activity against human A549 cells. An outline of the steps: as §1
Experiment [1] can be described thus: Antiproliferative activity against human JAM cells. An outline of the steps: as §1
Experiment [2] can be described thus: Antiproliferative activity against human H520 cells. The following applies: NCI-H520. An outline of the steps: as §1
In the next experiment the test system is COLO 205. Briefly: Antiproliferative activity against human Colo205 cells. A digest of the protocol:
as §1

The subject of another experiment is SK-MEL-5. The experiment is described as follows: Antiproliferative activity against human SK-Mel-5 cells. A digest of the protocol: as §1
A further experiment concerns PC-3. Briefly: Antiproliferative activity against human PC3 cells. An outline of the steps:
as §1

The subject of another experiment is SK-MEL-28. Briefly: Antiproliferative activity against human SK-Mel-28 cells. An outline of the steps: as §1
In the next experiment the test system is HT-29. Briefly: Antiproliferative activity against human HT29 cells. A digest of the protocol:
as §1

The subject of the next experiment is DU-145. The experiment is described as follows: Antiproliferative activity against human DU145 cells. A digest of the protocol:
as §1

In the next experiment the test system is T47D. Briefly: Antiproliferative activity against human T-47D cells. A digest of the protocol:
as §1

The next experiment concerns MCF7. Briefly: Antiproliferative activity against human MCF7 cells. An outline of the steps: as §1
The subject of a further experiment is C180-13S. The experiment is described as follows: Antiproliferative activity against human C180-13S cells. A digest of the protocol:
as §1

The subject of another experiment is HOP-62. The experiment is described as follows: Antiproliferative activity against human HOP62 cells. A digest of the protocol: as §1

For the compound `CN(C)c1ccc(C(=O)NC(CCCCCC(=O)NO)C(=O)NC2CCCc3ccccc32)cc1` (stereo not drawn), the IC50 (commonly the midpoint of a concentration-inhibition curve) worked out at 1.81 µM in the experiment with NFF and 0.3 µM in the experiment with MM96L.
The like results for `CN(C)c1ccc(NC(=O)[C@H](CCCCCC(=O)NO)NC(=O)/C=C/c2ccccc2)cc1` were, in that order, 0.24 µM and 0.16 µM.
With `O=C(CCCCC[C@H](NC(=O)Cc1c[nH]c2ccccc12)C(=O)NCc1ccccc1)NO`, the IC50 in the experiment with NFF is over 2.2 µM; in the experiment on MM96L, 0.33 µM.
The like results for `O=C(CCCCC[C@H](NC(=O)OCC1c2ccccc2-c2ccccc21)C(=O)NCc1ccccc1)NO` were, in that order, 5.37 µM and 3.2 µM.
The like results for `O=C(CCCCC[C@H](NC(=O)Cc1ccc(-c2ccccc2)cc1)C(=O)NCc1ccccc1)NO` were, in that order, 5.13 µM and 2.36 µM.
Consider `O=C(CCCCC[C@H](NC(=O)c1ccc(Br)cc1)C(=O)NCc1ccccc1)NO`, for which the IC50 stood at 5.86 µM with NFF and 1.99 µM with MM96L.
Regarding `O=C(CCCCCC(NC(=O)c1cccnc1)C(=O)NCc1ccccc1)NO` (stereo not drawn), the values for the IC50 in the experiment on NFF and in the experiment with MM96L were 24 µM and 9.5 µM, respectively.
Regarding `CN(C)c1ccc(NC(=O)[C@H](CCCCCC(=O)NO)NC(=O)OCc2ccccc2)cc1`, the concentration for half-maximal inhibition (IC50) with NFF came out at 0.65 µM; in the experiment with MM96L, 0.61 µM.
Taken in the same sequence, the figures for `O=C(CCCCC[C@H](NC(=O)OCc1ccccc1)C(=O)NCc1ccncc1)NO` were 23.3 µM and 4.32 µM.
The like results for `O=C(CCCCC[C@H](NC(=O)OCc1ccccc1)C(=O)NCc1ccccc1)NO` were, in that order, 1.52 µM and 1.52 µM.
Take `O=C(CCCCC[C@H](NC(=O)c1cc2c(Br)cccc2[nH]1)C(=O)NCc1ccccc1)NO`: the concentration for half-maximal inhibition (IC50) came out at 1.94 µM in the experiment on NFF and 0.49 µM in the experiment with MM96L.
As for `O=C(CCCCC[C@H](NC(=O)OCc1ccccc1)C(=O)Nc1ccc(-c2ccccc2)cc1)NO`, the IC50 with NFF came out at 2.2 µM; in the experiment on MM96L, 0.33 µM.
In the case of `O=C(/C=C/c1c[nH]c2ccccc12)N[C@@H](CCCCCC(=O)NO)C(=O)NCc1ccccc1`, the values for the IC50 with NFF and with MM96L were 10.4 µM and 3.24 µM, respectively.
The like results for `O=C(CCCCC[C@H](NC(=O)c1cc2ccccc2[nH]1)C(=O)NCc1ccccc1)NO` were, in that order, 1.26 µM and 0.25 µM.
For `O=C(CCCCC[C@H](NC(=O)c1ccc(Br)cc1)C(=O)Nc1ccc(-c2ccccc2)cc1)NO`, the IC50 with A549 was 0.335 µM; in experiment [1] it was 0.182 µM; in [2] it was 0.117 µM; in the experiment on COLO 205, 0.272 µM; with SK-MEL-5, 0.102 µM; in the experiment with PC-3, 0.531 µM. Besides, the IC50 in the experiment with SK-MEL-28 stood at 0.168 µM; in the experiment with NFF it was 0.19 µM; with HT-29, 0.307 µM; in the experiment on DU-145, 0.149 µM; in the experiment with T47D, 0.197 µM; in the experiment on MCF7, 0.149 µM. In addition, the IC50 came to 0.07 µM in the experiment with MM96L, 0.158 µM in the experiment with C180-13S and 0.261 µM in the experiment on HOP-62.
Regarding `O=C(CCCCC[C@H](NC(=O)c1cc2c(O)cccc2[nH]1)C(=O)NCc1ccccc1)NO`, the IC50 amounted to 2.21 µM in the experiment with NFF and 0.33 µM in the experiment with MM96L.
In the case of `CN(C)c1ccc(C(=O)N[C@@H](CCCCCC(=O)NO)C(=O)NCc2ccccn2)cc1`, the figures for the IC50 in the experiment on NFF and in the experiment on MM96L were 33 µM and 3.6 µM, respectively.
Consider `O=C(CCCCCC(NC(=O)c1ccc([N+](=O)[O-])cc1)C(=O)NCc1ccccc1)NO` (stereo not drawn), for which the IC50 was 9 µM in the experiment on NFF and 6 µM in the experiment on MM96L.
On to `CN(C)c1ccc(C(=O)N[C@H](CCCCCC(=O)NO)C(=O)NCc2ccccc2)cc1`, for which the IC50 with NFF came out at 1 µM; with MM96L, 0.16 µM.
Taken in the same sequence, the figures for `O=C(CCCCC[C@H](NC(=O)CCCc1c[nH]c2ccccc12)C(=O)NCc1ccccc1)NO` were 7.03 µM and 1.85 µM.
The like results for `CC(C)CCNC(=O)C(CCCCCC(=O)NO)NC(=O)c1cccnc1` (stereo not drawn) were, in that order, 12 µM and 9 µM.
Taken in the same sequence, the figures for `COc1ccc(CCNC(=O)C(CCCCCC(=O)NO)NC(=O)c2ccco2)cc1` (stereo not drawn) were 1.3 µM and 0.97 µM.
Consider `O=C(CCCCC[C@H](NC(=O)c1ccc(C(F)(F)F)cc1)C(=O)Nc1cccc2cccnc12)NO`, for which the results for the IC50 in the experiment on NFF and with MM96L were 0.696 µM and 0.258 µM, respectively.
On to `O=C(CCCCC[C@H](NC(=O)OCc1ccccc1)C(=O)Nc1cccc2cccnc12)NO`, for which the IC50 in the experiment on A549 was found to be 0.248 µM; in [1], 0.194 µM; in experiment [2] it was 0.118 µM; in the experiment with COLO 205, 0.122 µM; with SK-MEL-5, 0.07 µM; in the experiment on PC-3 it was 0.528 µM. Moreover, the IC50 in the experiment with SK-MEL-28 came to 0.146 µM; in the experiment with NFF, 0.452 µM; in the experiment with HT-29 it was 0.334 µM; in the experiment on DU-145, 0.131 µM; in the experiment with T47D, 0.093 µM; in the experiment on MCF7 it was 0.122 µM. Also, the IC50 in the experiment with MM96L amounted to 0.043 µM; in the experiment with C180-13S, 0.124 µM; in the experiment with HOP-62 it was 0.226 µM.
As for `CN(C)c1ccc(NC(=O)[C@H](CCCCCC(=O)NO)NC(=O)c2ccc(C(F)(F)F)cc2)cc1`, the figures for the IC50 with NFF and with MM96L were 0.4 µM and 0.22 µM, respectively.
The like results for `O=C(CCCCC[C@H](NC(=O)c1ccc(C(F)(F)F)cc1)C(=O)NCc1ccccc1)NO` were, in that order, 1.61 µM and 0.66 µM.
The like results for `O=C(CCCCC[C@H](NC(=O)OCc1ccccc1)C(=O)NC1CCCc2ccccc21)NO` (stereo partly drawn) were, in that order, 1.7 µM and 1.7 µM.
The like results for `O=C(CCCCCC(NC(=O)c1ccco1)C(=O)NCc1ccccc1)NO` (stereo not drawn) were, in that order, 4.6 µM and 0.2 µM.
For `O=C(/C=C/c1ccccc1)N[C@@H](CCCCCC(=O)NO)C(=O)NCc1ccccc1`, the values for the IC50 in the experiment on NFF and in the experiment with MM96L were 4.01 µM and 0.46 µM, respectively.
The like results for `O=C(CCCCC[C@H](NC(=O)c1ccc(Br)cc1)C(=O)NCc1ccccn1)NO` were, in that order, 2.09 µM and 1.15 µM.
Regarding `CC(C)COC(=O)N[C@@H](CCCCCC(=O)NO)C(=O)Nc1cccc2cccnc12`, the half-maximal inhibitory concentration (IC50) in the experiment with A549 was found to be 0.291 µM; in experiment [1], 0.221 µM; in [2], 0.129 µM; in the experiment on COLO 205, 0.395 µM; with SK-MEL-5, 0.1 µM; with PC-3, 0.651 µM. Moreover, the IC50 worked out at 0.17 µM in the experiment on SK-MEL-28; 0.081 µM with NFF; 0.36 µM in the experiment with HT-29; 0.13 µM in the experiment with DU-145; 0.198 µM with T47D; 0.138 µM in the experiment on MCF7. For the same compound, the IC50 in the experiment with MM96L was determined as 0.023 µM; in the experiment with C180-13S it was 0.149 µM; in the experiment with HOP-62, 0.267 µM.
With `CN(C)c1ccc(C(=O)N[C@@H](CCCCCC(=O)NO)C(=O)Nc2cccc3cccnc23)cc1`, the IC50 in the experiment on A549 amounted to 0.148 µM; in experiment [1], 0.085 µM; in experiment [2], 0.063 µM; with COLO 205, 0.223 µM; with SK-MEL-5 it was 0.032 µM; in the experiment with PC-3, 0.22 µM. Moreover, the IC50 in the experiment on SK-MEL-28 was found to be 0.073 µM; in the experiment with NFF, 0.57 µM; in the experiment on HT-29 it was 0.178 µM; in the experiment with DU-145, 0.061 µM; in the experiment on T47D, 0.045 µM; in the experiment with MCF7, 0.035 µM. Moreover, the IC50 in the experiment with MM96L turned out to be 0.02 µM; in the experiment on C180-13S, 0.065 µM; with HOP-62 it was 0.137 µM.
Regarding `O=C(CCCCC[C@H](NC(=O)c1ccc(Br)cc1)C(=O)NCc1ccncc1)NO`, the IC50 in the experiment with NFF is 5.24 µM; in the experiment on MM96L it was 0.83 µM.
Consider `O=C(/C=C/c1ccccc1)N[C@@H](CCCCCC(=O)NO)C(=O)Nc1cccc2cccnc12`, for which the IC50 in the experiment on A549 turned out to be 0.073 µM; in [1], 0.049 µM; in experiment [2], 0.027 µM; with COLO 205 it was 0.141 µM; in the experiment with SK-MEL-5 it was 0.029 µM; in the experiment on PC-3, 0.109 µM. Further, the half-maximal inhibitory concentration (IC50) came out at 0.037 µM with SK-MEL-28; 1.24 µM in the experiment with NFF; 0.099 µM with HT-29; 0.03 µM with DU-145; 0.02 µM in the experiment with T47D; 0.017 µM in the experiment with MCF7. Also, the values for the IC50 in the experiment on MM96L, in the experiment on C180-13S and in the experiment on HOP-62 were 0.021 µM, 0.028 µM and 0.065 µM, respectively.
Regarding `CN(C)c1ccc(C(=O)N[C@@H](CCCCCC(=O)NO)C(=O)NC2(Cc3ccccc3)CCCC2)cc1`, the 50% inhibitory concentration (IC50) with NFF is 3 µM; with MM96L, 0.9 µM.
Taken in the same sequence, the figures for `O=C(CCCCC[C@H](NC(=O)C12CC3CC(CC(C3)C1)C2)C(=O)NCc1ccccc1)NO` were 7.13 µM and 3.95 µM.
Take `O=C(CCCCC[C@H](NC(=O)c1cc2ccccc2[nH]1)C(=O)NC1(Cc2ccccc2)CCCC1)NO`: the IC50 in the experiment with NFF is 1.6 µM; with MM96L, 0.9 µM.
On to `O=C(CCCCC[C@H](NC(=O)c1cccs1)C(=O)NCc1ccccc1)NO`, for which the IC50 in the experiment on NFF worked out at 5.2 µM; in the experiment with MM96L it was 0.89 µM.
Taken in the same sequence, the figures for `CC(C)CCNC(=O)C(CCCCCC(=O)NO)NC(=O)c1ccco1` (stereo not drawn) were 4.4 µM and 1.5 µM.
